Assays:
genomic loci = experiment: anti-pS18-pS24 ChIP-seq; assay type: cell-based, S. pombe; conditions: wildtype; SFigure 8F
In short: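 FLAG ChIP: strains express FLAG-tagged Swi6 variants; IP with M2 anti-FLAG. pS18-pS24 ChIP: untagged strains; IP with anti-pS18-pS24 antibody; lysis buffer also contains 0.1 mM orthovanadate and 60 mM β-glycerophosphate. Both: grown to saturation in YES at 32°C, then 2 h at 18°C. 600×10^6 cells fixed with 1.5 mM EGS (30 min), then 1% formaldehyde (30 min). Drosophila spike-in added; three technical replicates; spike-in-adjusted cpm.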

H3K9 methylation states = conditions: faster than H3K9me2 to me3; ref Al-Sady et al. 2013; cited from earlier work
Swi6 oligomerization = experiment: Glutaraldehyde crosslinking western, oligomerization; assay type: biochemical; conditions: 0.01% glutaraldehyde, 2 h, room temperature; compared to pSwi6; Figure 7B
In short: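 Purified Swi6 in storage buffer (25 mM HEPES pH 7.5, 100 mM KCl, 10% glycerol, 10 mM βME) was tested at various protein concentrations. It was crosslinked with 0.01% glutaraldehyde for 2 h at room temperature, then quenched with 50 mM Tris pH 7.4. Samples were diluted to 4.2 μM, run on 4–12% Tris-glycine gradient gels and analysed by western blot with fluorescent detection.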

H3Kc9me3 mononucleosomes = experiment: Fluorescence polarization, H3Kc9me3; assay type: binding; conditions: Figure 7C, SFigure 10D
[1] = system: Clr4 (H3K9me2 mononucleosome substrate); experiment: Single turnover H3K9me2 to H3K9me3 conversion by Clr4; assay type: biochemical, S. pombe; conditions: 5 μM Clr4, 1 mM SAM, 500 nM H3K9me2 nucleosomes, 25°C
In short: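 Purified Clr4 (5 μM) was preincubated for 5 min at 25°C with 1 mM SAM and varying Swi6 concentrations (unphosphorylated or phosphorylated). Reactions were started by adding commercial H3K9me2 nucleosomes to 500 nM. Timepoints were stopped by boiling in Laemmli buffer, run on 18% SDS-PAGE and blotted for H3K9me3 and H4. Signals were quantified against H3K9me3 nucleosome standard curves and fitted to a single exponential rise.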

H3K9me0 mononucleosomes = experiment: Fluorescence polarization, H3K9me0 mononucleosome; assay type: binding; conditions: Figure 7C, SFigure 10D
In short: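 Reconstituted H3K9me0 mononucleosomes on fluorescein-labelled 601 DNA were fixed at 25 nM. Purified Swi6, either unphosphorylated or co-expressed with casein kinase II catalytic subunits, was titrated at 0–200 μM. Fluorescence polarization was read at ex 485 / em 528 nm and fitted to a Kd equation.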

Molecule: FLAG-Swi6: 3XFLAG tagged wildtype Swi6 at endogenous locus
- pS18-pS24 pool versus overall FLAG-Swi6 accumulation (genomic loci): no significant differences in accumulation between the overall Swi6 pool and the pS18-pS24 pool

Molecule: Clr4: H3K9 methylase of S. pombe
- rate of H3K9me0 to me1 and me1 to me2 conversion relative to me2 to me3 (H3K9 methylation states): 10 X

B1: pSwi6^S18/24A: phospho-mutant protein, S18 and S24 mutated to alanines, co-expressed with CKII (protein)
chain: MKKGGVRSYRRSSTSKRAVIDDDAEPELPSMTKEAIASHKADSGSSDNEVESDHESKSSSKKLKENAKEEEGGEEEEEDEYVVEKVLKHRMARKGGGYEYLLKWEGYDDPSDNTWSSEADCSGCKQLIEAYWNEHGGRPEPSKRKRTARPKKPEAKEPSPKSRKTDEDKHDKDSNEKIEDVNEKTIKFADKSQEEFNENGPPSGQPNGHIESDNESKSPSQKESNESEDIQIAETPSNVTPKKKPSPEVPKLPDNRELTVKQVENYDSWEDLVSSIDTIERKDDGTLEIYLTWKNGAISHHPSTITNKKCPQKMLQFYESHLTFRENE
modifications: left off: 6xHis, N-terminal, cleaved
- propensity to oligomerize (Swi6 oligomerization): strongly decreased propensity to oligomerize
- increase in affinity towards H3Kc9me3 nucleosome versus pSwi6 (H3Kc9me3 mononucleosomes): 2.6 X
- effect on conversion of H3K9me2 to H3K9me3 by Clr4 [1]: decrease in tri-methylation
- increase in affinity towards H3K9me0 nucleosome versus pSwi6 (H3K9me0 mononucleosomes): 4.5 X

— paper PMC11565791 (bioRxiv, 2025)
